The source of these data is ChEMBL document CHEMBL1148141, “New labdene iterpenes from Eupatorium glutinosum” (2002).

Experiment [1] has as its system Pseudomonas aeruginosa. Description: Antibacterial activity against Pseudomonas aeruginosa IAM 1275 by two fold dilution method. The class given is functional.
Experiment [2] concerns Escherichia coli. The experiment is described as follows: Antibacterial activity against Escherichia coli IAM 1268 by two fold dilution method. Format: functional.
Another experiment concerns CCRF S-180. The experiment is described as follows: Cytotoxicity against mouse S180 cells by MTT assay. The class given is functional, cell-based. On the technique in general: Formazan colour is commonly taken as a measure of viable cells.
For experiment [3], the system named is Bacillus cereus. Description: Antibacterial activity against Bacillus cereus IAM 1069 at 10 ug/disk after 18 hrs by agar overlay method. The class given is functional, organism-based. A digest of the protocol: (§1)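 Agar overlay: bacteria grown in nutrient broth (50-100 µL) mixed into 3 mL melted 0.7% soft nutrient agar at 40 °C, poured over 20 mL 1.5% nutrient agar plates; 10 µL sample deposited on solidified agar; inhibition zone diameter read after 18 h at 37 °C. Methanol as solvent control.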

For experiment [4], the system named is Staphylococcus aureus. Description: Antibacterial activity against Staphylococcus aureus IAM 1011 at 10 ug/disk after 18 hrs by agar overlay method. Format: functional, organism-based. A digest of the protocol:
as §1

For experiment [5], the system named is Bacillus cereus. The experiment is described as follows: Antibacterial activity against Bacillus cereus IAM 1069 by two fold dilution method. The class given is functional.
The test system of experiment [6] is Pseudomonas aeruginosa. Description: Antibacterial activity against Pseudomonas aeruginosa IAM 1275 at 10 ug/disk after 18 hrs by agar overlay method. Format: functional, organism-based. In outline:
as §1

Experiment [7] concerns Staphylococcus aureus. Description: Antibacterial activity against Staphylococcus aureus IAM 1011 by two fold dilution method. Format: functional.
The test system of experiment [8] is Escherichia coli. Description: Antibacterial activity against Escherichia coli IAM 1268 at 10 ug/disk after 18 hrs by agar overlay method. Format: functional, organism-based. In outline:
as §1

The MIC is the lowest concentration found to suppress growth. Read a low MIC as a more susceptible organism.

Structures are written as SMILES. Values after ≈ are worked out from the molar mass of the structure shown. Active and inactive are the calls of the source. The rule behind the calls is not given here.

`CC(CCO)CC[C@@H]1C(C(=O)O)=CC[C@@H]2C(C)(C)[C@H](O[C@@H]3O[C@H](CO)[C@@H](O)[C@H](O)[C@H]3O)CC[C@@]12C` (some centres not stated): the minimal inhibitory concentration (MIC) in the experiment on Pseudomonas aeruginosa [1] was 256 µg/mL (≈ 511 µM); against Escherichia coli [2], 128 µg/mL (≈ 256 µM). In addition, in the experiment on CCRF S-180, the result was inactive.

As for `CC(CCO)CC[C@@H]1C(C(=O)O)=CC[C@@H]2C(C)(C)[C@H](O)CC[C@@]12C` (some centres not stated), the result in the experiment on Bacillus cereus [3], in the experiment with Staphylococcus aureus [4], in the experiment with Pseudomonas aeruginosa [6] and in the experiment on Escherichia coli [8] was Active. The minimal inhibitory concentration (MIC) in the experiment on Bacillus cereus [5] came to 128 µg/mL (≈ 378 µM); in the experiment on Pseudomonas aeruginosa [1], 64 µg/mL (≈ 189 µM); against Escherichia coli [2], 128 µg/mL (≈ 378 µM); in the experiment with Staphylococcus aureus [7], 256 µg/mL (≈ 756 µM). Moreover, in the experiment on CCRF S-180, the outcome was inactive.
